Measured values published in ChEMBL document CHEMBL4138126, “Synthesis, antiproliferative, anti-tubulin activity, and docking study of new 1,2,4-triazoles as potential combretastatin analogues” (Eur J Med Chem, 2017).

Assays:
HepG2 = experiment: Cytotoxicity in human HepG2 cells assessed as reduction in cell viability incubated for 48 hrs by MTT assay; type: functional, cell-based; conditions: HepG2, 48 h
Outline: (§1)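 HepG2 and HL60 (ATCC) grown in DMEM with 10% FBS, 2 mM L-glutamine, penicillin/streptomycin, amphotericin B at 37 °C, 5% CO2. Samples dissolved in DMSO, diluted thousandfold in assay. Cells seeded in serum-free medium, treated with serial concentrations 48 h; MTT 4 h, formazan dissolved in acidified isopropanol, A570. Triplicates averaged; viability relative to untreated/vehicle control.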

HL-60 = experiment: Cytotoxicity in human HL60 cells assessed as reduction in cell viability incubated for 48 hrs by MTT assay; type: functional, cell-based; conditions: HL-60, 48 h; outline: as §1
CCRF-CEM = experiment: Growth inhibition of human CCRF-CEM cells assessed as cell growth at 10 uM after 48 hrs by sulforhodamine B assay; type: functional; conditions: read-out: Activity
Outline: (§2)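 NCI 60-cell-line panel screen (nine cancer types). Compounds added at single concentration 10^-5 M, cultures incubated 48 h; growth inhibition percentages reported.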

RPMI-8226 = experiment: Growth inhibition of human RPMI8226 cells assessed as cell growth at 10 uM after 48 hrs by sulforhodamine B assay; type: functional; conditions: RPMI-8226, 48 h, read-out: Activity; outline: as §2
A549 = experiment: Growth inhibition of human A549/ATCC cells assessed as cell growth at 10 uM after 48 hrs by sulforhodamine B assay; type: functional; conditions: A549, 48 h, read-out: Activity; outline: as §2
HOP-92 = experiment: Growth inhibition of human HOP92 cells assessed as cell growth at 10 uM after 48 hrs by sulforhodamine B assay; type: functional; conditions: HOP-92, 48 h, read-out: Activity; outline: as §2
NCI-H23 = experiment: Growth inhibition of human NCI-H23 cells assessed as cell growth at 10 uM after 48 hrs by sulforhodamine B assay; type: functional; conditions: NCI-H23, 48 h, read-out: Activity; outline: as §2
NCI-H322M = experiment: Growth inhibition of human NCI-H322M cells assessed as cell growth at 10 uM after 48 hrs by sulforhodamine B assay; type: functional; conditions: read-out: Activity; outline: as §2
NCI-H460 = experiment: Growth inhibition of human NCI-H460 cells assessed as cell growth at 10 uM after 48 hrs by sulforhodamine B assay; type: functional; conditions: NCI-H460, 48 h, read-out: Activity; outline: as §2
HCT-116 = experiment: Growth inhibition of human HCT116 cells assessed as cell growth at 10 uM after 48 hrs by sulforhodamine B assay; type: functional; conditions: HCT-116, 48 h, read-out: Activity; outline: as §2
HT-29 = experiment: Growth inhibition of human HT-29 cells assessed as cell growth at 10 uM after 48 hrs by sulforhodamine B assay; type: functional; conditions: HT-29, 48 h, read-out: Activity; outline: as §2
SW-620 = experiment: Growth inhibition of human SW620 cells assessed as cell growth at 10 uM after 48 hrs by sulforhodamine B assay; type: functional; conditions: SW-620, 48 h, read-out: Activity
Outline: (§3)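 NCI 60-cell-line panel from nine tumour types (leukaemia, lung, colon, CNS, melanoma, ovarian, renal, prostate, breast). Each compound was added at one single concentration, and cultures were incubated for 48 h. Results are reported as percent growth inhibition.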

SF-268 = experiment: Growth inhibition of human SF268 cells assessed as cell growth at 10 uM after 48 hrs by sulforhodamine B assay; type: functional; conditions: SF-268, 48 h, read-out: Activity; outline: as §2
SF-539 = experiment: Growth inhibition of human SF539 cells assessed as cell growth at 10 uM after 48 hrs by sulforhodamine B assay; type: functional; conditions: SF-539, 48 h, read-out: Activity; outline: as §2
SNB-19 = experiment: Growth inhibition of human SNB19 cells assessed as cell growth at 10 uM after 48 hrs by sulforhodamine B assay; type: functional; conditions: SNB-19, 48 h, read-out: Activity; outline: as §3
SNB-75 = experiment: Growth inhibition of human SNB75 cells assessed as cell growth at 10 uM after 48 hrs by sulforhodamine B assay; type: functional; conditions: SNB-75, 48 h, read-out: Activity; outline: as §3
LOX IMVI = experiment: Growth inhibition of human LOXIMVI cells assessed as cell growth at 10 uM after 48 hrs by sulforhodamine B assay; type: functional; conditions: read-out: Activity; outline: as §2
Malme-3M = experiment: Growth inhibition of human MALME-3M cells assessed as cell growth at 10 uM after 48 hrs by sulforhodamine B assay; type: functional; conditions: read-out: Activity; outline: as §2
M14 = experiment: Growth inhibition of human M14 cells assessed as cell growth at 10 uM after 48 hrs by sulforhodamine B assay; type: functional; conditions: M14, 48 h, read-out: Activity; outline: as §2
SK-MEL-2 = experiment: Growth inhibition of human SK-MEL-2 cells assessed as cell growth at 10 uM after 48 hrs by sulforhodamine B assay; type: functional; conditions: SK-MEL-2, 48 h, read-out: Activity; outline: as §2
OVCAR-3 = experiment: Growth inhibition of human OVCAR3 cells assessed as cell growth at 10 uM after 48 hrs by sulforhodamine B assay; type: functional; conditions: OVCAR-3, 48 h, read-out: Activity; outline: as §2
OVCAR-4 = experiment: Growth inhibition of human OVCAR4 cells assessed as cell growth at 10 uM after 48 hrs by sulforhodamine B assay; type: functional; conditions: OVCAR-4, 48 h, read-out: Activity; outline: as §2
NCI/ADR-RES = experiment: Growth inhibition of human NCI-ADR-RES cells assessed as cell growth at 10 uM after 48 hrs by sulforhodamine B assay; type: functional; conditions: read-out: Activity; outline: as §2
A498 = experiment: Growth inhibition of human A498 cells assessed as cell growth at 10 uM after 48 hrs by sulforhodamine B assay; type: functional; conditions: A498, 48 h, read-out: Activity; outline: as §2
ACHN = experiment: Growth inhibition of human ACHN cells assessed as cell growth at 10 uM after 48 hrs by sulforhodamine B assay; type: functional; conditions: read-out: Activity; outline: as §2
RXF 393 = experiment: Growth inhibition of human RXF393 cells assessed as cell growth at 10 uM after 48 hrs by sulforhodamine B assay; type: functional; conditions: RXF 393, 48 h, read-out: Activity; outline: as §2
TK-10 = experiment: Growth inhibition of human TK10 cells assessed as cell growth at 10 uM after 48 hrs by sulforhodamine B assay; type: functional; conditions: TK-10, 48 h, read-out: Activity; outline: as §3
UO-31 = experiment: Growth inhibition of human UO31 cells assessed as cell growth at 10 uM after 48 hrs by sulforhodamine B assay; type: functional; conditions: UO-31, 48 h, read-out: Activity; outline: as §3
PC-3 = experiment: Growth inhibition of human PC3 cells assessed as cell growth at 10 uM after 48 hrs by sulforhodamine B assay; type: functional; conditions: PC-3, 48 h, read-out: Activity; outline: as §2
DU-145 = experiment: Growth inhibition of human DU145 cells assessed as cell growth at 10 uM after 48 hrs by sulforhodamine B assay; type: functional; conditions: DU-145, 48 h, read-out: Activity; outline: as §2
MCF7 = experiment: Growth inhibition of human MCF7 cells assessed as cell growth at 10 uM after 48 hrs by sulforhodamine B assay; type: functional; conditions: MCF7, 48 h, read-out: Activity; outline: as §2
BT-549 = experiment: Growth inhibition of human BT549 cells assessed as cell growth at 10 uM after 48 hrs by sulforhodamine B assay; type: functional; conditions: BT-549, 48 h, read-out: Activity; outline: as §2
T47D = experiment: Growth inhibition of human T47D cells assessed as cell growth at 10 uM after 48 hrs by sulforhodamine B assay; type: functional; conditions: read-out: Activity; outline: as §3

Row | Structure (SMILES) | IC50 (HepG2) | IC50 (HL-60) | growth at 10 µM (CCRF-CEM) | growth at 10 µM (RPMI-8226) | growth at 10 µM (A549) | growth at 10 µM (HOP-92) | growth at 10 µM (NCI-H23) | growth at 10 µM (NCI-H322M) | growth at 10 µM (NCI-H460) | growth at 10 µM (HCT-116) | growth at 10 µM (HT-29) | growth at 10 µM (SW-620) | growth at 10 µM (SF-268) | growth at 10 µM (SF-539) | growth at 10 µM (SNB-19) | growth at 10 µM (SNB-75) | growth at 10 µM (LOX IMVI) | growth at 10 µM (Malme-3M) | growth at 10 µM (M14) | growth at 10 µM (SK-MEL-2) | also measured
1 | COc1cccc(-n2nc(C(=O)NCc3ccccc3OC)nc2-c2cc(OC)c(OC)c(OC)c2)c1 | 1.67 µM | > 100 µM | 107% | 100% | 92.8% | 108% | 90.7% | 94.3% | 111% | 102% | 81.3% | 111% | 95.5% | 96.5% | 100% | 63% | 95.9% | 99.7% | 99.8% | 77.8% | growth at 10 µM (OVCAR-3): 101%; growth at 10 µM (OVCAR-4): 90.8%; growth at 10 µM (NCI/ADR-RES): 77.4%; growth at 10 µM (A498): 104%; growth at 10 µM (ACHN): 106%; growth at 10 µM (RXF 393): 107%; growth at 10 µM (TK-10): 81%; growth at 10 µM (UO-31): 59.1%; growth at 10 µM (PC-3): 104%; growth at 10 µM (DU-145): 106%; growth at 10 µM (MCF7): 98.7%; growth at 10 µM (BT-549): 103%; growth at 10 µM (T47D): 75.8%
2 | CCOc1ccc(-n2nc(C(=O)Nc3ccc(OC)c(O)c3)nc2-c2cc(OC)c(OC)c(OC)c2)cc1 | 13.7 µM | > 100 µM | 89.5% | 67.7% | 94% | 68.1% | 86.1% | 84.7% | 97.6% | 96.7% | 99.2% | 104% | 94.1% | 96.2% | 91.8% | 71.2% | 90.6% | 114% | 103% | 96% | growth at 10 µM (OVCAR-3): 97.8%; growth at 10 µM (OVCAR-4): 99.8%; growth at 10 µM (NCI/ADR-RES): 86.4%; growth at 10 µM (A498): 111%; growth at 10 µM (ACHN): 91.5%; growth at 10 µM (RXF 393): 112%; growth at 10 µM (TK-10): 107%; growth at 10 µM (UO-31): 56%; growth at 10 µM (PC-3): 72%; growth at 10 µM (DU-145): 98.5%; growth at 10 µM (MCF7): 90.9%; growth at 10 µM (BT-549): 103%; growth at 10 µM (T47D): 88.8%
